# Source: ChEMBL document CHEMBL5303300, “EUbOPEN Chemogenomics Library - Multiplex” (2023)
# “And” between values parts separate entries of the source, which are not always exact repeats. Equal entries are not always repeated.
# Key:
# [1] = system: U2OS; test: Multiplex assay against U2OS; type: toxicity, cell-based; conditions: human, number of replicates 2
# Method in brief: (§1)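 Imaging took place on a CQ1 microscope at 37°C and 5% CO2 once compound had been added to live cells stained at seeding with Hoechst33342, BioTracker Green Microtubule Cytoskeleton Dye, MitoTracker Red and Annexin V Alexa Fluor 680. CellPathfinder machine-learning gating classed cells as Hoechst high-intensity objects or normal cells, classed normal cells as having healthy, pyknosed or fragmented nuclei, and classed pyknosed cells as mitotic or apoptotic. Tubulin, mitochondrial-mass and membrane-permeability phenotypes are per cents of the healthy-nucleus cells.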
# [2] = system: Fibroblast; test: Multiplex assay against human fibroblast; type: toxicity, cell-based; conditions: number of replicates 2; method in brief: as §1
# [3] = 24 h, 1 µM, compound concentration 1 uM
# [4] = 24 h, 10 µM, compound concentration 10 uM
# [5] = 48 h, 1 µM, compound concentration 1 uM
# [6] = 48 h, 10 µM, compound concentration 10 uM
# [7] = 12 h, 1 µM, compound concentration 1 uM
# [8] = 12 h, 10 µM, compound concentration 10 uM
structure (smiles),measurement,setting,value
Cc1cccc(S(=O)(=O)N(C)[C@H](C)CCN2CCC(C)CC2)c1.Cl,Population Normal (%),[1]; [3],100%
same,Population Pyknosed Nuclei (%),[1]; [3],11% and 17%
same,Population Apoptotic (%),[1]; [4],80% and 54%
same,Population Healthy Nuclei (%),[1]; [4],54% and 91%
same,Population Hoechst High Intensity Objects (%),[1]; [4],0%
same,Population Membrane Permeable-Phenotype (%),[1]; [4],0% and 2%
same,Population Mitochondria Different-Phenotype (%),[1]; [4],0% and 1%
same,Population Mitotic Cells (%),[1]; [4],20% and 45%
same,Population Normal (%),[1]; [4],100%
same,Population Tubulin-Different-Phenotype (%),[1]; [4],58% and 56%
same,Population Apoptotic (%),[1]; [5],59% and 46%
same,Population Fragmented Nuclei (%),[1]; [5],2% and 12%
same,Population Healthy Nuclei (%),[1]; [5],89% and 68%
same,Population Hoechst High Intensity Objects (%),[1]; [5],0%
same,Population Membrane Permeable-Phenotype (%),[1]; [5],2% and 0%
same,Population Mitochondria Different-Phenotype (%),[1]; [5],0%
same,Population Mitotic Cells (%),[1]; [5],40% and 53%
same,Population Normal (%),[1]; [5],100%
same,Population Pyknosed Nuclei (%),[1]; [5],8% and 18%
same,Population Tubulin-Different-Phenotype (%),[1]; [5],86% and 42%
same,Population Apoptotic (%),[1]; [6],30% and 62%
same,Population Healthy Nuclei (%),[1]; [6],92% and 51%
same,Population Hoechst High Intensity Objects (%),[1]; [6],0%
same,Population Mitochondria Different-Phenotype (%),[1]; [6],0%
same,Population Mitotic Cells (%),[1]; [6],69% and 37%
same,Population Normal (%),[1]; [6],99% and 100%
same,Population Tubulin-Different-Phenotype (%),[1]; [6],62% and 46%
same,Population Apoptotic (%),[2]; [7],34% and 44%
same,Population Fragmented Nuclei (%),[2]; [7],11% and 9%
same,Population Healthy Nuclei (%),[2]; [7],67% and 73%
same,Population Hoechst High Intensity Objects (%),[2]; [7],0%
same,Population Membrane Permeable-Phenotype (%),[2]; [7],8% and 4%
same,Population Mitochondria Different-Phenotype (%),[2]; [7],1% and 3%
same,Population Mitotic Cells (%),[2]; [7],65% and 55%
same,Population Normal (%),[2]; [7],100%
same,Population Pyknosed Nuclei (%),[2]; [7],20% and 17%
same,Population Tubulin-Different-Phenotype (%),[2]; [7],16% and 10%
same,Total Cell Count,[2]; [7],140 and 163
same,Population Apoptotic (%),[2]; [8],42% and 46%
same,Population Fragmented Nuclei (%),[2]; [8],16% and 8%
same,Population Healthy Nuclei (%),[2]; [8],70% and 80%
same,Population Hoechst High Intensity Objects (%),[2]; [8],0%
same,Population Membrane Permeable-Phenotype (%),[2]; [8],6% and 4%
same,Population Mitochondria Different-Phenotype (%),[2]; [8],2% and 1%
same,Population Mitotic Cells (%),[2]; [8],57% and 53%
same,Population Normal (%),[2]; [8],100%
same,Population Pyknosed Nuclei (%),[2]; [8],13% and 10%
same,Population Tubulin-Different-Phenotype (%),[2]; [8],35% and 13%
same,Total Cell Count,[2]; [8],187 and 145
same,Population Apoptotic (%),[2]; [3],50% and 54%
same,Population Fragmented Nuclei (%),[2]; [3],16% and 13%
same,Population Healthy Nuclei (%),[2]; [3],61% and 71%
same,Population Hoechst High Intensity Objects (%),[2]; [3],1% and 0%
same,Population Membrane Permeable-Phenotype (%),[2]; [3],8% and 2%
same,Population Mitochondria Different-Phenotype (%),[2]; [3],1% and 0%
same,Population Mitotic Cells (%),[2]; [3],50% and 45%
same,Population Normal (%),[2]; [3],98% and 100%
same,Population Pyknosed Nuclei (%),[2]; [3],22% and 15%
same,Population Tubulin-Different-Phenotype (%),[2]; [3],14% and 9%
same,Total Cell Count,[2]; [3],144 and 156
same,Population Apoptotic (%),[2]; [4],50% and 53%
same,Population Fragmented Nuclei (%),[2]; [4],13% and 9%
same,Population Healthy Nuclei (%),[2]; [4],76% and 81%
same,Population Hoechst High Intensity Objects (%),[2]; [4],0%
same,Population Membrane Permeable-Phenotype (%),[2]; [4],6% and 1%
same,Population Mitochondria Different-Phenotype (%),[2]; [4],2% and 0%
same,Population Mitotic Cells (%),[2]; [4],50% and 46%
same,Population Normal (%),[2]; [4],100%
same,Population Pyknosed Nuclei (%),[2]; [4],10% and 9%
same,Total Cell Count,[2]; [4],177 and 144
same,Population Apoptotic (%),[2]; [5],58% and 73%
same,Population Fragmented Nuclei (%),[2]; [5],15%
same,Population Healthy Nuclei (%),[2]; [5],63% and 72%
same,Population Hoechst High Intensity Objects (%),[2]; [5],0%
same,Population Membrane Permeable-Phenotype (%),[2]; [5],4% and 1%
same,Population Mitochondria Different-Phenotype (%),[2]; [5],2% and 0%
same,Population Mitotic Cells (%),[2]; [5],41% and 26%
same,Population Normal (%),[2]; [5],100%
same,Population Pyknosed Nuclei (%),[2]; [5],20% and 11%
same,Total Cell Count,[2]; [5],139 and 160
same,Population Apoptotic (%),[2]; [6],54% and 72%
same,Population Fragmented Nuclei (%),[2]; [6],20% and 11%
same,Population Healthy Nuclei (%),[2]; [6],74% and 81%
same,Population Hoechst High Intensity Objects (%),[2]; [6],0%
same,Population Membrane Permeable-Phenotype (%),[2]; [6],2%
same,Population Mitochondria Different-Phenotype (%),[2]; [6],0%
same,Population Mitotic Cells (%),[2]; [6],45% and 27%
same,Population Normal (%),[2]; [6],100%
same,Population Pyknosed Nuclei (%),[2]; [6],5% and 7%
same,Total Cell Count,[2]; [6],185 and 152
